Data as given in paper PMC2637182 (Journal of the American Chemical Society, 2008).
Values belong to the substance of their own block, whether it stands above or below them.

Columns and labels:
Test in all cases: Continuous fluorescence kinase assay, kinetic parameters of the substrate
Format in all cases: biochemical
Src = Src (Homo sapiens, UniProt P12931); details: for Km / Vmax: initial slopes, direct fit of ν vs [S], Briggs-Haldane equation, mean ± s.e.m. of triplicate, SEM; for Catalytic Efficiency: kcat/KM (min^-1 μM^-1) normalized to the BTF substrate
Method in brief: (§1)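 Sox-labelled peptide substrates were phosphorylated by the kinase and monitored continuously by fluorescence (λex 360 nm, λem 485 nm) in a fluorometer or a 96-well plate reader. KM and Vmax came from initial slopes, corrected for substrate and product fluorescence, and a direct Briggs-Haldane fit of ν vs [S]. Values are mean ± s.e.m. of triplicates. kcat/KM was normalized to the BTF substrate within each kinase.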

Pim2 = Pim2 (Homo sapiens, UniProt Q9P1W9); details: initial slopes, direct fit of ν vs [S], Briggs-Haldane equation, mean ± s.e.m. of triplicate, SEM
Akt1 = Akt1 (Homo sapiens, UniProt P31749); details: initial slopes, direct fit of ν vs [S], Briggs-Haldane equation, mean ± s.e.m. of triplicate, SEM
Method in brief: (§2)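 Sox-containing peptide substrate becomes fluorescent on phosphorylation through Mg2+ chelation-enhanced fluorescence. Fluorescence was read continuously at λex 360 nm and λem 485 nm. Reaction components were simply mixed, and the reaction was run in a fluorometer or in a 96-well fluorescence plate reader. Rates at varied substrate levels were fitted directly as ν vs [S] to the Briggs-Haldane equation. Each was run in triplicate.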

PKA = PKA (Homo sapiens, UniProt P17612); details: for Km / Vmax: initial slopes, direct fit of ν vs [S], Briggs-Haldane equation, mean ± s.e.m. of triplicate, SEM
Method in brief: as §1

PKCβI = PKCβI (Homo sapiens, UniProt P05771)
PKCδ = PKCδ (Homo sapiens, UniProt Q05655)
MK2 = MK2 (Homo sapiens, UniProt P49137); details: initial slopes, direct fit of ν vs [S], Briggs-Haldane equation, mean ± s.e.m. of triplicate, SEM
Method in brief: as §2

IRK = IRK (Homo sapiens, UniProt P06213); details: for Km / Vmax: initial slopes, direct fit of ν vs [S], Briggs-Haldane equation, mean ± s.e.m. of triplicate, SEM; for Catalytic Efficiency: kcat/KM (min^-1 μM^-1) normalized to the BTF substrate
Method in brief: as §1

Abl = Abl (Homo sapiens, UniProt P00519); details: initial slopes, direct fit of ν vs [S], Briggs-Haldane equation, mean ± s.e.m. of triplicate, SEM
Method in brief: as §2

[1] = initial slopes, direct fit of ν vs [S], Briggs-Haldane equation, mean ± s.e.m. of triplicate, NS = Not a Substrate, SEM

Chain of PKCδ (Q05655 whole entry): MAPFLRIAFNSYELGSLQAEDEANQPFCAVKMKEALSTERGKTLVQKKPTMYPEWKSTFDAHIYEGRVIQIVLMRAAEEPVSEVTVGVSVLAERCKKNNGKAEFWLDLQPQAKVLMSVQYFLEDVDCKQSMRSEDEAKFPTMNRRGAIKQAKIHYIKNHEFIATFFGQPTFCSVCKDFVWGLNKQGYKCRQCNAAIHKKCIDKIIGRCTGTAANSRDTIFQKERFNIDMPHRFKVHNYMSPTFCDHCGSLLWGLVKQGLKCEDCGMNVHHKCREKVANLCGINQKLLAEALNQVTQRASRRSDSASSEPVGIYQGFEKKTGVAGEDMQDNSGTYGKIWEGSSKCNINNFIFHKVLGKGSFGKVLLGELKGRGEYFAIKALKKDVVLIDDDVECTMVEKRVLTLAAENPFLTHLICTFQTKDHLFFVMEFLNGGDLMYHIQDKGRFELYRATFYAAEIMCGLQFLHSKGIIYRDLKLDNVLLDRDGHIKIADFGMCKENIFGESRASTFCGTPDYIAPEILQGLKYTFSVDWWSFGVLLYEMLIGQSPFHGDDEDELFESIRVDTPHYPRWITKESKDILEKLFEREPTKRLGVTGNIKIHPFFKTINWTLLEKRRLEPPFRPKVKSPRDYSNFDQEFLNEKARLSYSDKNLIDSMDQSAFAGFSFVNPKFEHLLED
Chain of IRK (P06213 1012-1310 limits assumed): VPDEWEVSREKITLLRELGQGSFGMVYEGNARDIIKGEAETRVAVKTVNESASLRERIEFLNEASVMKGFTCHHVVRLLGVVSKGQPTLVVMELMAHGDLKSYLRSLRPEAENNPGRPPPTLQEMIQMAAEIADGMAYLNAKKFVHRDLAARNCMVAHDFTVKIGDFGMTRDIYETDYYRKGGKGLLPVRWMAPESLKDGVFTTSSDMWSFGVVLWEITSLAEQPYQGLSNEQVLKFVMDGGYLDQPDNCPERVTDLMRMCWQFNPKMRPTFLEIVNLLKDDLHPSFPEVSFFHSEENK
Chain of PKCβI (P05771 whole entry): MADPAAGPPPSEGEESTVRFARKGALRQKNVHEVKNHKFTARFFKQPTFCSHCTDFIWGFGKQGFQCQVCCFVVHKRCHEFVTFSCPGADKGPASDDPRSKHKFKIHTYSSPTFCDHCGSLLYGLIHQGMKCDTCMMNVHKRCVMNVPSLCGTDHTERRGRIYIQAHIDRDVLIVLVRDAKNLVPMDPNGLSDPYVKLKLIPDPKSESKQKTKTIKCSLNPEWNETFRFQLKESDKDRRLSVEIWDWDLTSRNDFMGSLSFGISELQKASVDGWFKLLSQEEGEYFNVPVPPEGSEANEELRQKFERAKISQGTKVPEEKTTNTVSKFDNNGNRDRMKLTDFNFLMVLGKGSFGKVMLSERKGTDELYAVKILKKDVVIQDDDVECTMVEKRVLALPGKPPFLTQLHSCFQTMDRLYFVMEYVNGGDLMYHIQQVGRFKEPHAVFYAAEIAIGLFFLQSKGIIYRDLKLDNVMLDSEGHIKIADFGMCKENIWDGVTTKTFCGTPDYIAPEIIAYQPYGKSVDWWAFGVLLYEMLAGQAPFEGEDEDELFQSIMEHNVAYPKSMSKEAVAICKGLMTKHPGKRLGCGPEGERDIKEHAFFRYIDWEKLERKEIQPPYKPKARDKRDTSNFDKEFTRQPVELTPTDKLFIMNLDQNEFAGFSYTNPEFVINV
Chain of Akt1 (P31749 whole entry, species assumed): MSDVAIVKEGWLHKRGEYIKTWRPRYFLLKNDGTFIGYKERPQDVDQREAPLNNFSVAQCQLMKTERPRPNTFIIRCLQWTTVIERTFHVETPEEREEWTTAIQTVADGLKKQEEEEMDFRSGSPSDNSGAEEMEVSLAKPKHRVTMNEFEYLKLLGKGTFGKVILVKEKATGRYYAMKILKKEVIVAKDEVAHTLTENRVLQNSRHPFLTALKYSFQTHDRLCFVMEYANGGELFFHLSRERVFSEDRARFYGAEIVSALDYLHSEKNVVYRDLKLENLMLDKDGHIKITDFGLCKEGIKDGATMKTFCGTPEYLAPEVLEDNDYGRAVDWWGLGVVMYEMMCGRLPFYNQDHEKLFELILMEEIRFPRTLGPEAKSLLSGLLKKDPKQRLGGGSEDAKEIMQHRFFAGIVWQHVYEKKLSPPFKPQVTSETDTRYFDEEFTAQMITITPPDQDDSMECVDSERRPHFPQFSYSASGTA
Chain of MK2 (P49137 whole entry, species assumed): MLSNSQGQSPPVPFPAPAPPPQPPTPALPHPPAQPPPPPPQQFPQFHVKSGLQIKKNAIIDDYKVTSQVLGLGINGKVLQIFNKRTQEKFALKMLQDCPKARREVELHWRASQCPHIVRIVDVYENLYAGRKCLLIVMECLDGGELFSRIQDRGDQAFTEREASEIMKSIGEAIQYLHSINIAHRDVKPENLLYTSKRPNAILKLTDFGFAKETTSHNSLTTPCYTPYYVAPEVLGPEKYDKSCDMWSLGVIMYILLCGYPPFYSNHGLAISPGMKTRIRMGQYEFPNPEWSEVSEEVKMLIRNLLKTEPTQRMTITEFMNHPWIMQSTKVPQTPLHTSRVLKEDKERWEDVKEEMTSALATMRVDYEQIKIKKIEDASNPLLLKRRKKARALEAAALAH
Chain of Abl (P00519 whole entry, species assumed): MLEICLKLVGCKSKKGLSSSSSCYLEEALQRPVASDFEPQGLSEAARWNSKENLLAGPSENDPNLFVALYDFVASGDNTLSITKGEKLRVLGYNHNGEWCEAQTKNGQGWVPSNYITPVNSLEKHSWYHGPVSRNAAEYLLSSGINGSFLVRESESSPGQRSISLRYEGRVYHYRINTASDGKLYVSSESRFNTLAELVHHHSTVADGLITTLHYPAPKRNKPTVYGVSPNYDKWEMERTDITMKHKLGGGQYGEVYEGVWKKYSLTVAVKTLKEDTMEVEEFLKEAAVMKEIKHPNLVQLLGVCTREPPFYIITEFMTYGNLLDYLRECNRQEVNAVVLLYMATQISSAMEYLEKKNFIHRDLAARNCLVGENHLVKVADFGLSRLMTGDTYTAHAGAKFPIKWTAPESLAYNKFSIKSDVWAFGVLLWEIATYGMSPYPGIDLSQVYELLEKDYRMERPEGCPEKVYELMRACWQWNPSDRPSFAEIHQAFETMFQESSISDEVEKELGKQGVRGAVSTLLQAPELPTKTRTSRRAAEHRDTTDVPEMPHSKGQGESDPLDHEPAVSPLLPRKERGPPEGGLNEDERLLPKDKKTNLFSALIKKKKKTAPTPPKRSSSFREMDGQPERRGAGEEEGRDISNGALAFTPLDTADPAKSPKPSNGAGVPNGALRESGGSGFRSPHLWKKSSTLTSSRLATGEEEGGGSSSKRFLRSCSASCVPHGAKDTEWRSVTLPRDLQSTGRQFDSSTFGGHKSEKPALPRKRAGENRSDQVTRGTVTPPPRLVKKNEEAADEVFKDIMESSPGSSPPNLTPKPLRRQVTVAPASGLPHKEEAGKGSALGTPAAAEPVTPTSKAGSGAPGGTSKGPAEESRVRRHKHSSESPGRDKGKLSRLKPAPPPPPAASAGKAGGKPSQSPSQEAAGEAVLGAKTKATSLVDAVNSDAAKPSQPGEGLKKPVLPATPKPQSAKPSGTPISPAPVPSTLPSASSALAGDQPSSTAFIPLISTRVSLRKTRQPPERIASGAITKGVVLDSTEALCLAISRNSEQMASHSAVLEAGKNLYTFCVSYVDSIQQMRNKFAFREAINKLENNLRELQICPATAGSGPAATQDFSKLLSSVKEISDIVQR
Chain of Pim2 (Q9P1W9 whole entry, species assumed): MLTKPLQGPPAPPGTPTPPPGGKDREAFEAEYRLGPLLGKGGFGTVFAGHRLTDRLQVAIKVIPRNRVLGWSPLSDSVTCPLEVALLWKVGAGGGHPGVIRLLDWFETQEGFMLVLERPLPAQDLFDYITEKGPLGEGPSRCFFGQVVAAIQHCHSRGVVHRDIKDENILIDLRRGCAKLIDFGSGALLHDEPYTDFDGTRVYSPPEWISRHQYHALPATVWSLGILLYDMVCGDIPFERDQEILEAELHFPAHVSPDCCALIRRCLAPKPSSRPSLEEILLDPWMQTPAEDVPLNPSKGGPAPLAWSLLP

- Km (Src): 30.7 ± 5.8 µM
- Vmax (Src): 0.54 ± 0.04 µmol/mg/min
- Catalytic Efficiency (Src): 1
Substance: Ac-Sox-PEIY*GEFEAKKKK-CONH2 [Src BTF]

- turnover by the kinase (in words) (PKCβI; Figure S3): excellent substrates
- Km (PKCβI; [1]): 0.81 ± 0.18 µM
- Vmax (PKCβI; [1]): 0.76 ± 0.06 µmol/mg/min
Substance: Ac-LKR-CSox-AS*FKKFA-CONH2 [PKCβI RDF]

- Km (PKA): 2.6 ± 0.3 µM
- Vmax (PKA): 17.9 ± 0.8 µmol/mg/min
- Catalytic Efficiency (PKA; kcat/KM (min^-1 μM^-1) normalized to the BTF substrate): 1
Substance: Ac-ALRRAS*L-CSox-AA-CONH2 [PKA RDF]

- turnover by the kinase (in words) (PKCδ; Figure S3): excellent substrates
- Km (PKCδ; [1]): 0.48 ± 0.07 µM
- Vmax (PKCδ; [1]): 0.39 ± 0.02 µmol/mg/min
Substance: Ac-RKRKGS*F-CSox-YGG-CONH2 [PKCδ RDF]

- Km (Src): 7 ± 1 µM
- Vmax (Src): 3.4 ± 0.2 µmol/mg/min
- Catalytic Efficiency (Src): 28
Substance: Ac-AEE-CSox-IY*GEFEAKKKK-CONH2 [Src RDF]

More lines, now with the values behind:

Substance: Ac-ARKRRRHPS*G-CSox-PTA-CONH2 [Pim2 RDF]
- Km (Pim2): 1.4 ± 0.1 µM
- Vmax (Pim2): 0.67 ± 0.02 µmol/mg/min

Substance: Ac-ARKRERAYS*F-CSox-HHA-CONH2 [Akt1 RDF]
- Km (Akt1): 0.69 ± 0.11 µM
- Vmax (Akt1): 2.5 ± 0.2 µmol/mg/min

Substance: Ac-LRRAS*L-DPro-Sox-G-CONH2 [PKA BTF]
- Km (PKA): 2.7 ± 0.4 µM
- Vmax (PKA): 26.5 ± 1.1 µmol/mg/min

Substance: Ac-AHLQRQLS*I-CSox-HH-CONH2 [MK2 RDF]
- Km (MK2): 1.2 ± 0.2 µM
- Vmax (MK2): 1.3 ± 0.1 µmol/mg/min

Substance: Ac-R-CSox-DY*-Nle-TMQIGKK-CONH2 [IRK RDF]
- Km (IRK): 27.1 ± 3.9 µM
- Vmax (IRK): 6.3 ± 0.4 µmol/mg/min
- Catalytic Efficiency (IRK): 1

Substance: Ac-Sox-PGDY*-Nle-TMQIGKK-CONH2 [IRK BTF]
- Km (IRK): 25.7 ± 0.7 µM
- Vmax (IRK): 7.3 ± 2.2 µmol/mg/min
- Catalytic Efficiency (IRK): 1

Substance: Ac-E-CSox-IY*AAPFAKKK-CONH2 [Abl RDF]
- Km (Abl): 10.5 ± 1.5 µM
- Vmax (Abl): 19.1 ± 1.0 µmol/mg/min
